Screening results (PubChem BioAssay)
NPY-Y2 antag – NPY-Y2 receptor antagonists, primary screen, cell-based; Neuropeptide Y receptor type 2 (Homo sapiens), P49146; NPY-Y2 expressing cells, antagonist mode; inhibition, % at 2.7 µM; 140,000 tested, 0.99% active
Target sequence (P49146 whole entry, looked up): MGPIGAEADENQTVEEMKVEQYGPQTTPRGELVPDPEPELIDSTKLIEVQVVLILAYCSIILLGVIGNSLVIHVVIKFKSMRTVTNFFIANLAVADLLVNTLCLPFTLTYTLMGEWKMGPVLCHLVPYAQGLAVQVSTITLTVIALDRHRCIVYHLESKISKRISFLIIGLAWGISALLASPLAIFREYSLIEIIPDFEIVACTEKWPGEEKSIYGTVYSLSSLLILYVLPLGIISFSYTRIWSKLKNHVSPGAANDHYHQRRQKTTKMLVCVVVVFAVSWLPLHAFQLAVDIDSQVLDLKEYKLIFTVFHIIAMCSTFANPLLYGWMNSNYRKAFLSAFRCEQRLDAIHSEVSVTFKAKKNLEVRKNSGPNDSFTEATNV
RAM network inh – inhibitors of the yeast RAM network, primary screen, dse1pr::URA3 reporter, 5-FOA selection; S. cerevisiae dse1pr::URA3 reporter, 5-FOA growth OD615, 2 d; analog-sensitive cbk1-as2 kinase mutant strain; inhibition, % at 50 µM; 190,000 tested, 1.8% active; AID 868, 2007;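 active means inhibition above a set limit, 3 SD over mean compound inhibition, cut at about 8.4% in these data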;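 further: inhibition rescues growth on 5-FOA so higher OD means more RAM inhibition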
NPY-Y2 PAM-ag – NPY-Y2 potentiators or agonists, primary screen, cell-based. AID 1359, 2008. activation, % at 3.6 µM. cells expressing NPY-Y2, potentiator/agonist read-out. 220,000 tested, 0.45% active. Neuropeptide Y receptor type 2 (Homo sapiens), P49146; in the data active means activation above about 27%;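 further: cells stimulated with NPY near EC25 plus isoproterenol at EC100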
INS promoter inh – inhibitors of insulin promoter-driven GFP, primary screen, imaging, TRM-6 cells, eGFP reporter, cell count | reporter expression induced with tamoxifen | inhibition, % at 2 µM | 130,000 tested, 0.9% active | AID 1273, 2008;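 active means inhibition above the mean plus 3 SD, with well images judged a real hit on visual review, cut at about 60% in these data, passing the limit was not always enough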
NPY-Y1 antag – NPY-Y1 receptor antagonists, primary screen, cell-based; HEK293-CNG Y1 cells, membrane potential fluorescence; NPY at EC95, then isoproterenol; inhibition, % at 3.6 µM; 200,000 tested, 1% active;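 active means inhibition above the campaign mean inhibition of all tested compounds plus 3 SD, cut at about 20% in these data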
Target sequence (P25929 whole entry, looked up): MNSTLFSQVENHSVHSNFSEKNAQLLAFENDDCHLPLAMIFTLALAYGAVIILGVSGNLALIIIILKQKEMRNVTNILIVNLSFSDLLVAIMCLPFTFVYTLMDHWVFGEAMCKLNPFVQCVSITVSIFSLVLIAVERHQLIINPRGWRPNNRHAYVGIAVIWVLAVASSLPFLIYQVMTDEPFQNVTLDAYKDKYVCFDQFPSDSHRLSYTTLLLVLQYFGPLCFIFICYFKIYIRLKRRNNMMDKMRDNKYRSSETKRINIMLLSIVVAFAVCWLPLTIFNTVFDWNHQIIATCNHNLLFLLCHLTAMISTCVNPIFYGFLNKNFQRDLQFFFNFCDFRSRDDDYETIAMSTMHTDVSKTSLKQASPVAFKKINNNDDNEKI
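Benchmarks – high control isoproterenol alone, low control NPY with isoproterenol · Material – HEK293 Y1/CNG channel cell line · Times – dye 3 h, compound 60 min room temperature, stimulation 45 min · Probe or stimulus – NPY (25 nM), isoproterenol (1 µM), Ro 20-1724 (25 µM) · Evaluation – % inhibition of NPY effect · Signal – fluorescence, membrane potential probe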
NPY-Y1 PAM-ag – NPY-Y1 receptor potentiators or agonists, primary screen, cell-based. 220,000 tested, 0.37% active. AID 1304, 2008. NPY-Y1 expressing cells, potentiator/agonist activation. activation, % at 3.6 µM. Neuropeptide Y receptor type 1 (Homo sapiens), P25929; in the data active means activation above about 33%, passing the limit was not always enough;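 further: cells stimulated with NPY at EC10 then isoproterenol at EC100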
NPY-Y1 ant conf – NPY-Y1 receptor antagonists, retest of hits, confirmation, HEK293-CNG cells, membrane potential fluorescence, triplicate; 1,200 tested, 21% active; shares compounds with NPY-Y1 antag; cAMP; NPY challenge against isoproterenol-raised cAMP; AID 1254, 2008; inhibition, % at 3.6 µM; in the data active means inhibition above about 20%
NPY-Y2 antag ct – NPY-Y2 receptor antagonists, selectivity check, confirmation, counter-screen for NPY-Y1 antagonist project, HEK293-CNG cells, membrane potential fluorescence, triplicate | shares compounds with NPY-Y1 antag | 1,200 tested, 28% active | AID 1255, 2008 | antagonism; cells given NPY, then isoproterenol | inhibition, % at 3.6 µM
Each line names hits and unclear results; the compound was inactive in the other large screens (follow-up assays come after a bar, where shown); ! = not confirmed by another sample. Sampled rows, rich in hits. Any-hit rate of the full collection: about 3.8%. Unless noted, no stated cut-off is given here; in the data, active means inhibition above about 17%; inactive means the rest.

O=C(Nc1ccccc1N1CCOCC1)c1cccc(F)c1	none (no result: NPY-Y2 antag)
CN1CCc2c(n(CC(O)CNCc3ccccc3)c3ccccc23)C1=O (stereo not given)	NPY-Y1 antag 22.5 (no result: NPY-Y2 antag, INS promoter inh) | NPY-Y1 ant conf inactive | NPY-Y2 antag ct inactive
CCOC(=O)c1cnc(SCCc2ccccc2)nc1N	NPY-Y1 antag 20.8 | NPY-Y1 ant conf inactive | NPY-Y2 antag ct inactive
COc1ccccc1NC(=S)N(CCCN(C)C)Cc1cc2cc3c(cc2[nH]c1=O)OCO3	none (no result: NPY-Y2 antag, INS promoter inh)
Cc1onc(-c2ccccc2)c1C(=O)N/N=C/c1cn(C)c2ccccc12	none (no result: NPY-Y2 antag)
CCc1ccc(NC(=S)N(Cc2ccccc2)Cc2ccccn2)cc1	none (no result: NPY-Y2 antag)
COCCN1C(=O)C(CC(=O)Nc2ccc(C(=O)O)cc2)SC1=Nc1ccccc1 (stereo not given)	none
O=C1CCC(/C=C/c2ccccc2)=NN1Cc1ccccc1	none (no result: NPY-Y2 antag)
CCC(C)(C(=O)NC1CCCCC1)N(Cc1ccco1)C(=O)Cc1cccs1 (stereo not given)	NPY-Y1 antag 71.7 | NPY-Y1 ant conf 37.6 | NPY-Y2 antag ct inactive
CCC(Oc1ccc(C)c(C)c1)C(=O)O (stereo not given)	NPY-Y1 antag 23 | NPY-Y1 ant conf inactive | NPY-Y2 antag ct inactive
COc1ccc(OC)c(CNc2nc3ccccc3n2CCN2CCCCC2)c1	NPY-Y1 antag 32.7 (no result: INS promoter inh) | NPY-Y1 ant conf 21.5 | NPY-Y2 antag ct 18.0
Cn1c(=NCC(O)COc2ccccc2)sc2ccccc21 (stereo not given)	NPY-Y1 antag 22 | NPY-Y1 ant conf inactive | NPY-Y2 antag ct inactive
N#C/C(=N\Nc1cccc2ccccc12)c1nnc2n1CCCCC2	NPY-Y1 antag 20 (no result: INS promoter inh) | NPY-Y1 ant conf inactive | NPY-Y2 antag ct inactive
CCc1nnc(NS(=O)(=O)c2ccc(Nc3ccc4nonc4c3[N+](=O)[O-])cc2)s1	none (no result: NPY-Y2 antag)
O=C(CSc1ccc2nnc(-c3ccncc3)n2n1)Nc1nccs1	none (no result: NPY-Y2 antag)
Cc1ccc(C)c(OCC(=O)N/N=C/c2c(C)nn(-c3ccccc3)c2Cl)c1	NPY-Y1 antag 21.1 | NPY-Y1 ant conf inactive | NPY-Y2 antag ct inactive
CN(C)CCn1c(=N)n(CC(O)c2ccc(Cl)c(Cl)c2)c2ccccc21 (stereo not given)	NPY-Y1 antag 22.7 (no result: NPY-Y2 antag, INS promoter inh) | NPY-Y1 ant conf inactive | NPY-Y2 antag ct 29.4
CCN(CC)CCN(Cc1cc2ccc(C)c(C)c2[nH]c1=O)C(=S)NCc1ccco1	NPY-Y1 antag 27.1 (no result: NPY-Y2 antag, INS promoter inh) | NPY-Y1 ant conf inactive | NPY-Y2 antag ct inactive
Cc1c(NC(=O)COC(=O)/C=C/c2ccc(Cl)cc2)c(=O)n(-c2ccccc2)n1C	none (no result: NPY-Y2 antag)
CC(C)(C)c1ccc(CN2N=C(/C=C/c3ccccc3)CCC2=O)cc1	RAM network inh 9.8, NPY-Y1 antag 25.3 (no result: NPY-Y2 antag) | NPY-Y1 ant conf inactive | NPY-Y2 antag ct inactive
CC(C)Nc1nc(NC(C)C)nc(N(C)N)n1	none
CN(c1ccc(OCc2nnc(-c3ccccc3)o2)cc1)S(=O)(=O)c1ccccc1	NPY-Y1 antag 27.8 | NPY-Y1 ant conf inactive | NPY-Y2 antag ct inactive
O=C(CN1CCN(S(=O)(=O)c2ccc(Br)cc2)CC1)N/N=C/c1ccc(Cl)c([N+](=O)[O-])c1	none (no result: INS promoter inh)
CC(=O)OCC[N+](C)(C)C	NPY-Y1 antag 26.8 | NPY-Y1 ant conf 29.4 | NPY-Y2 antag ct 17.5!
CCOC(=O)C1CCN(c2ncnc3c2[nH]c2cccc(OC)c23)CC1	none
Cc1ccccc1NC(=S)NC(=O)c1cc(-c2ccccc2)nc2ccccc12	NPY-Y1 antag 21.3 (no result: INS promoter inh) | NPY-Y1 ant conf 27.8 | NPY-Y2 antag ct 37.9
CCn1nc(CC(=O)Nc2nnc(CC(=O)N3CCCC3)s2)c2ccccc2c1=O	NPY-Y1 antag 20.4 | NPY-Y1 ant conf inactive | NPY-Y2 antag ct inactive
COc1ccc(C2Nc3ccccc3C(=O)N2c2ccccc2)cc1COc1ccccn1 (stereo not given)	NPY-Y1 antag 22.0 | NPY-Y1 ant conf inactive | NPY-Y2 antag ct inactive
CCOC(=O)c1c(NC(C)=O)sc2c(OCC(O)CN(CC)CC)c(Br)ccc12 (stereo not given)	NPY-Y1 antag 80 (no result: NPY-Y2 antag, INS promoter inh) | NPY-Y1 ant conf 104 | NPY-Y2 antag ct 117
NC(=O)COC(=O)CSc1ccc2ccccc2c1	NPY-Y1 antag 22 (no result: NPY-Y2 antag, INS promoter inh) | NPY-Y1 ant conf inactive | NPY-Y2 antag ct inactive
CCC(C)(NC(=O)c1ccccn1)C(=O)NC1CCCC1 (stereo not given)	none (no result: NPY-Y2 antag, INS promoter inh)
Cc1ccc(-c2noc(-c3ccoc3C)n2)cc1	none (no result: NPY-Y2 antag, INS promoter inh)
COc1ccc(NC2=C(C(C)=O)C(c3ccc4c(c3)OCO4)C(C(C)=O)C(C)(O)C2)cc1 (stereo not given)	none (no result: INS promoter inh)
CC1(C)CC(N2CCCC2)=CC(=[N+]2CCCCCC2)C1	NPY-Y1 antag 26 (no result: NPY-Y2 antag, INS promoter inh) | NPY-Y1 ant conf 23 | NPY-Y2 antag ct inactive
Cn1nc(C(=O)Nc2sc3c(c2C#N)CCCC3)ccc1=O	none (no result: NPY-Y2 antag)
Cc1ccc(CNC(=O)CCc2nc(-c3cccs3)no2)cc1	NPY-Y1 antag 21 (no result: INS promoter inh) | NPY-Y1 ant conf inactive | NPY-Y2 antag ct inactive
COC(=O)c1ccc2c(=O)n(CCCCCC(=O)O)c(=S)[nH]c2c1	none
CCc1ccc(/C=C\C(=O)N2CCc3ccccc3C2)cc1	NPY-Y1 antag 21.2 | NPY-Y1 ant conf inactive | NPY-Y2 antag ct inactive
COC(=O)c1cc(C(=O)OC)[nH]n1	none (no result: NPY-Y2 antag, INS promoter inh)
CC1CC(C)C[N+](=C2C=C(N3CCCC3)CC(C)(C)C2)C1 (stereo not given)	NPY-Y1 antag 42 (no result: NPY-Y2 antag) | NPY-Y1 ant conf 31 | NPY-Y2 antag ct inactive
CCc1sc(NC(=O)c2cc3ccccc3oc2=O)nc1-c1cccs1	none
Clc1ccc(CN(CC2CCCO2)C(c2cccs2)c2nnnn2C2CCCC2)cc1 (stereo not given)	RAM network inh 11.2, NPY-Y1 antag 40.0 | NPY-Y1 ant conf inactive | NPY-Y2 antag ct inactive
COc1ccc(/C=C(\C#N)C(=O)Nc2ccc3[nH]c(=O)[nH]c3c2)cc1	none (no result: NPY-Y2 antag, RAM network inh, INS promoter inh, NPY-Y1 antag)
COc1ccc(-n2cc(C(=O)O)c3ccccc3c2=O)cc1	none
